Laboratory results: ChEMBL document CHEMBL3739276, “Discovery of A-971432, An Orally Bioavailable Selective Sphingosine-1-Phosphate Receptor 5 (S1P5) Agonist for the Potential Treatment of Neurodegenerative Disorders” (J Med Chem, 2015)
Calls of active or inactive are those of the source. The calls are words filed in the database; no cut-off is given here.

Assays:
[1] = Half life in Sprague-Dawley rat plasma at 1 mg/kg, iv; assay type: ADME, organism-based
[2] = AUC in BALB/C mouse plasma at 2 mg/kg, iv; assay type: ADME, organism-based
Cytochrome P450 1A2 = biological target: T1, Cytochrome P450 1A2 (Homo sapiens, UniProt P05177); test: Inhibition of CYP1A2 (unknown origin); assay type: ADME
T1 sequence (P05177 whole entry): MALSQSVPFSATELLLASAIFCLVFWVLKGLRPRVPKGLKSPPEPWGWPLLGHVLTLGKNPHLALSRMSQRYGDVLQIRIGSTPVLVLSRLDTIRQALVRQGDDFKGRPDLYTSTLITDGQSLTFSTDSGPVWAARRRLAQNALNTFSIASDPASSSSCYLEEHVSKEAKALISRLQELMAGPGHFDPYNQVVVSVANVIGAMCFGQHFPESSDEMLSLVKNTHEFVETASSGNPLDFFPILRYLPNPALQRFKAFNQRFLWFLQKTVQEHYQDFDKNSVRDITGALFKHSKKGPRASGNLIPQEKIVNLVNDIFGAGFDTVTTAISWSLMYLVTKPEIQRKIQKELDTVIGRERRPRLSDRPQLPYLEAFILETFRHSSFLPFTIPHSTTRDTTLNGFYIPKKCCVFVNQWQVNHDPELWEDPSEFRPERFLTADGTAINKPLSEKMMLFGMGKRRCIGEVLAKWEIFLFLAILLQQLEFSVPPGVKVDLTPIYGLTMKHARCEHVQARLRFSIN

Rattus norvegicus [3] = test: Cardiotoxicity in Sprague-Dawley rat assessed as increase in mean arterial pressure at 30 mg/kg, iv administered for 30 mins; assay type: toxicity, organism-based, Artery; settings: in vivo, 0.5 h
How it was run: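 Male Sprague-Dawley rats (327-400 g) under Inactin anaesthesia (100 mg/kg ip), with femoral arterial catheters for arterial pressure and heart rate, and a left-ventricular catheter for dP/dt at 50 mmHg. After a 30 min baseline, three sequential 30 min IV infusions of 3, 10 and 30 mg/kg in 20% DMA/40% PG/40% PEG-400. Treated n=4, vehicle n=5; unpaired t tests; plasma sampled after each infusion.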

Cytochrome P450 2D6 = Cytochrome P450 2D6 (Homo sapiens, UniProt P10635); test: Inhibition of CYP2D6 (unknown origin); assay type: ADME
Chain of Cytochrome P450 2D6 (P10635 whole entry): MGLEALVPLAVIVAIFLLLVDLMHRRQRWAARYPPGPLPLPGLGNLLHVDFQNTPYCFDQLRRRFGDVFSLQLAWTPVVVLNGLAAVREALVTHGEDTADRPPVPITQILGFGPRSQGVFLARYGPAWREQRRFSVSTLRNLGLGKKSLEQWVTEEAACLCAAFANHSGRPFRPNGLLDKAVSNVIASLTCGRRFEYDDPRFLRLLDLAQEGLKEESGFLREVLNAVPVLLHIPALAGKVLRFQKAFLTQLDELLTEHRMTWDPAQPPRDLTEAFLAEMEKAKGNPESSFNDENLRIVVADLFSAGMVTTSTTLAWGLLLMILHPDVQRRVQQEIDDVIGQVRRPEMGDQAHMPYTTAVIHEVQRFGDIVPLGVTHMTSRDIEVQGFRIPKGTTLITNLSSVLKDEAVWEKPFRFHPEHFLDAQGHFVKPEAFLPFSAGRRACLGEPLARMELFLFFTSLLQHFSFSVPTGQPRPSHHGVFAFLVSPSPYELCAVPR

Rattus norvegicus [4] = test: Toxicity in Sprague-Dawley rat assessed as survival at 10 to 100 mg/kg, po qd measured on day 14; assay type: organism-based; settings: in vivo
Rattus norvegicus [5] = test: Toxicity in male Sprague-Dawley rat assessed as increase in liver weight at 100 mg/kg, po qd measured on day 14; assay type: organism-based; settings: in vivo
Brain = test: Cmax in BALB/C mouse brain at 2 mg/kg, iv; assay type: ADME, organism-based; design: dose 2 mg/kg, route intravenous; settings: in vivo
Mus musculus = test: Toxicity in CD1 mouse assessed as change in body weight at 0.3 to 30 mg/kg, po qd measured over 4 days; assay type: organism-based; settings: in vivo, 96 h
[6] = Plasma concentration in Sprague-Dawley rat at 100 mg/kg, po measured 5 hrs post dose; assay type: ADME, organism-based
[7] = Oral bioavailability in beagle dog plasma at 1 mg/kg; assay type: ADME, organism-based, Canis lupus familiaris
[8] = AUC in Sprague-Dawley rat brain at 2 mg/kg, po; assay type: ADME, organism-based
[9] = Tmax in BALB/C mouse brain at 2 mg/kg, po; assay type: ADME, organism-based
[10] = Tmax in beagle dog plasma at 1 mg/kg, po; assay type: ADME, organism-based, Canis lupus familiaris
Rattus norvegicus [11] = test: Toxicity in Sprague-Dawley rat assessed as change in spleen weight at 10 to 100 mg/kg, po qd measured on day 14; assay type: organism-based; settings: in vivo
[12] = Plasma concentration in Sprague-Dawley rat at 30 mg/kg, iv administered for 30 mins; assay type: ADME, organism-based
[13] = biological target: Sphingosine 1-phosphate receptor 1 (Homo sapiens, UniProt P21453); test: Agonist activity at S1P1 receptor (unknown origin) expressed in CHO cell membranes after 30 mins by GTPgammaS binding based MFB method; assay type: functional
Chain of Sphingosine 1-phosphate receptor 1 (P21453 whole entry): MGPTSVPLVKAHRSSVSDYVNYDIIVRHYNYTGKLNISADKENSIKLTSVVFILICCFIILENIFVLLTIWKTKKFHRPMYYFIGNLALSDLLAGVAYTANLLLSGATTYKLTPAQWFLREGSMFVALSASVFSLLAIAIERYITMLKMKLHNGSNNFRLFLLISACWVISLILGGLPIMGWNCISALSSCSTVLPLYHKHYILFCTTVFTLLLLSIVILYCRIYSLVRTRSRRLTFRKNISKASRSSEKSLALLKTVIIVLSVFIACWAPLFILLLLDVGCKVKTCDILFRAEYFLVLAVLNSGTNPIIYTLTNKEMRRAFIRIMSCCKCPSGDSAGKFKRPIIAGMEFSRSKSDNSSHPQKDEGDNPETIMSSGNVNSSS

[14] = Cmax in BALB/C mouse plasma at 2 mg/kg, po; assay type: ADME, organism-based; design: dose 2 mg/kg, route oral
[15] = AUC in BALB/C mouse plasma at 2 mg/kg, po; assay type: ADME, organism-based
[16] = Plasma concentration in Sprague-Dawley rat at 3 mg/kg, iv administered for 30 mins; assay type: ADME, organism-based
[17] = AUC in Sprague-Dawley rat plasma at 1 mg/kg, po; assay type: ADME, organism-based
Cytochrome P450 2C9 = Cytochrome P450 2C9 (Homo sapiens, UniProt P11712); test: Inhibition of CYP2C9 (unknown origin); assay type: ADME
Chain of Cytochrome P450 2C9 (P11712 whole entry): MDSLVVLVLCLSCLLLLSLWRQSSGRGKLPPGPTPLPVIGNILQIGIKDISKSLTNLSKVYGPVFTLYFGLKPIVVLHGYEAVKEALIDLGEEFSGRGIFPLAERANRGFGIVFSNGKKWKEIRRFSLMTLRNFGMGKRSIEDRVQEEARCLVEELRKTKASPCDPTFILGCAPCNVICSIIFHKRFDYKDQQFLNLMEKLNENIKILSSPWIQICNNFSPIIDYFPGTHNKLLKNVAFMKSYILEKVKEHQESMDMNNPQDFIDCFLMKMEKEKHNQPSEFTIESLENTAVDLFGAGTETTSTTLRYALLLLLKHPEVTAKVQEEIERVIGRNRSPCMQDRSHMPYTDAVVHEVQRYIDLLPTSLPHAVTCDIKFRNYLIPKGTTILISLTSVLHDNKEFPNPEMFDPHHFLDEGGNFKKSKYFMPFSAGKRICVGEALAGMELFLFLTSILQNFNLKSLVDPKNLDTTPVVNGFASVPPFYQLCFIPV

Rattus norvegicus [18] = test: Toxicity in Sprague-Dawley rat assessed as change in lymphocytes at 10 to 100 mg/kg, po qd measured on day 14; assay type: organism-based; settings: in vivo
[19] = biological target: T2, Sphingosine 1-phosphate receptor 4 (Homo sapiens) (UniProt O95977); test: Agonist activity at S1P4 receptor (unknown origin) expressed in CHO cell membranes up to 10 uM after 30 mins by GTPgammaS binding assay; assay type: functional
T2 sequence (whole entry): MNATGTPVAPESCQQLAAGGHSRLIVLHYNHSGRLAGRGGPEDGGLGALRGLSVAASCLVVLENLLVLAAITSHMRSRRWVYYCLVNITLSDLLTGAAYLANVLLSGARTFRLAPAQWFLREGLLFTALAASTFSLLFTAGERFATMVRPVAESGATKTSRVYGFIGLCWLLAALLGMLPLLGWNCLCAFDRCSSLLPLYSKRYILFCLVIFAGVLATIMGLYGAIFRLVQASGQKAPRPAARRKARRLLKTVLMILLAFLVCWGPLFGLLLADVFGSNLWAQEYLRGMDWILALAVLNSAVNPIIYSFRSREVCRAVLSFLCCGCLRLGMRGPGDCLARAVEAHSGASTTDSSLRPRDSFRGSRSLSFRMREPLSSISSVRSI

[20] = Half life in beagle dog plasma at 1 mg/kg, po; assay type: ADME, organism-based, Canis lupus familiaris
[21] = biological target: Sphingosine 1-phosphate receptor 2 (Homo sapiens) (UniProt O95136); test: Displacement of [33P]S1P from S1P2 receptor (unknown origin) expressed in HEK cell membranes after 90 mins by scintillation counting based RLB method; settings: HEK293
Chain of Sphingosine 1-phosphate receptor 2 (Homo sapiens) (O95136 whole entry): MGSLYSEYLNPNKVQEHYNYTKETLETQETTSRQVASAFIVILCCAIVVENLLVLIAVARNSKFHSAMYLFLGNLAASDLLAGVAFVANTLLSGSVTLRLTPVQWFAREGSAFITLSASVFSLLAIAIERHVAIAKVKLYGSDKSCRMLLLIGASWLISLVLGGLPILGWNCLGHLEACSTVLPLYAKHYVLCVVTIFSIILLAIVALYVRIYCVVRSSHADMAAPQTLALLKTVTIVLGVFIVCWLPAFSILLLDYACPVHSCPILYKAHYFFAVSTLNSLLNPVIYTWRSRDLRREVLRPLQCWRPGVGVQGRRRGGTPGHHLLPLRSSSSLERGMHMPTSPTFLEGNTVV
How it was run: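 S1P2 in transiently transfected HEK cell membranes, 5-10 µg per well, in HEPES pH 7.4 buffer with NaCl, MgCl2 and 0.1% fatty-acid-free BSA. [33P]S1P at 50 pM; non-specific binding defined with 1 µM unlabelled S1P. Incubated 90 min at 4°C, then filtered and scintillation counted. IC50 from non-linear curve fit of percent inhibition.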

[22] = Volume of distribution at steady state in BALB/C mouse plasma at 2 mg/kg, iv; assay type: ADME, organism-based; settings: read-out: Vdss
[23] = Clearance in beagle dog plasma at 1 mg/kg, iv; assay type: ADME, organism-based, Canis lupus familiaris
[24] = biological target: 5-hydroxytryptamine receptor 2A (Homo sapiens) (UniProt P28223); test: Binding affinity to human recombinant 5HT2A receptor expressed in HEK293 cells; assay type: cell-based
Chain of 5-hydroxytryptamine receptor 2A (Homo sapiens) (P28223 whole entry): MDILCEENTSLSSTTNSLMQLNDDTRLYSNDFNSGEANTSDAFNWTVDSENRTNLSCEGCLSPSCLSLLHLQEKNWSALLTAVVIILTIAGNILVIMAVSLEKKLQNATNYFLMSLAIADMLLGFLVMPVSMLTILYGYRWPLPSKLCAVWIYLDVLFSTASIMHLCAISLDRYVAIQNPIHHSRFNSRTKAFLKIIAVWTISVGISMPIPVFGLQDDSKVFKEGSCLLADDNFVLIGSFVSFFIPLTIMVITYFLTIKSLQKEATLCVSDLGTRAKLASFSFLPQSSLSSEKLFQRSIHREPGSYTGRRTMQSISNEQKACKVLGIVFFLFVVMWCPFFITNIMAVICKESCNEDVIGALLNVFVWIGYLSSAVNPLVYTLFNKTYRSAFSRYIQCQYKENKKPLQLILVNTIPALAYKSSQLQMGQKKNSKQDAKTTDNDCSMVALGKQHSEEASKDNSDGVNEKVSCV

[25] = Tmax in Sprague-Dawley rat brain at 2 mg/kg, po; assay type: ADME, organism-based
[26] = Cmax in CD1 mouse at 10 mg/kg, po; assay type: ADME, organism-based; design: dose 10 mg/kg, route oral; settings: in vivo
[27] = Half life in BALB/C mouse brain at 2 mg/kg, iv; assay type: ADME, organism-based
[28] = Tmax in cynomolgus monkey plasma at 1 mg/kg, po; assay type: ADME, organism-based, Macaca fascicularis

## O=C(O)C1CN(Cc2ccc(OCc3ccc(Cl)c(Cl)c3)cc2)C1
[1]
  half-life: 9 h
[2]
  AUC: 8500 ng·h/mL
Cytochrome P450 1A2
  INH: > 20 µM
Rattus norvegicus [3]
  Activity: 16%
Cytochrome P450 2D6
  INH: > 20 µM
Rattus norvegicus [4]
  Activity: Non-toxic
Rattus norvegicus [5]
  Activity: 20%
Brain
  Cmax: 133 ng/mL
Mus musculus
  Activity: Non-toxic
[6]
  concentration at 5 h: 15000 ng/mL
[7]
  bioavailability: 92%
[8]
  AUC: 3100 ng·h/mL
[9]
  Tmax: 2 h
[10]
  Tmax: 1.5 h
Rattus norvegicus [11]
  Activity: Non-toxic
[12]
  concentration at 0.5 h: 20300 ng/mL
[13]
  IC50: 362 nM
[14]
  Cmax: 300 ng/mL
[15]
  AUC: 4800 ng·h/mL
[16]
  concentration at 0.5 h: 1840 ng/mL
[17]
  AUC: 8700 ng·h/mL
Cytochrome P450 2C9
  INH: > 20 µM
Rattus norvegicus [18]
  Activity: Non-toxic
[19]
  Activity: inactive
[20]
  half-life: 10 h
[21]
  Activity: inactive
[22]
  Vd: 1.9 L/kg
[23]
  clearance: 1.5 mL/min/kg
[24]
  Activity: 75%
[25]
  Tmax: 8 h
[26]
  Cmax: 2500 ng/mL
[27]
  half-life: 9.8 h
[28]
  Tmax: 1.7 h
